Measurements as given in ChEMBL document CHEMBL1148068, “Bistramides A, B, C, D, and K: a new class of bioactive cyclic polyethers from Lissoclinum bistratum” (J Nat Prod, 1994).
≈ marks a conversion by molar mass, not a printed value. Calls of active or inactive are those of the source. The calls are words filed in the database; no cut-off is given here.

Experiments:
HT-29 = assay: Cytotoxicity against human HT-29 cells after 72 hrs by MTT assay; type: functional, cell-based; settings: HT-29, 72 h
Summary of the method: (§1)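 Cells were seeded in microtiter plates at 0.1 × 10^3 cells/ml. Growth was estimated at 72 h by MTT conversion to formazan. Values are means of 3 experiments.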

P388 [1] = assay: Antitumor activity against mouse P388 cells xenografted mouse at 0.4 mg/kg, ip administered as 3 doses; type: functional; settings: route intraperitoneal
[2] = Cell cycle arrest in human NSCLC-N6 cells assessed as reduction in accumulation at S phase by flow cytometry; type: functional, cell-based
Summary of the method: (§2)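 NSCLC-N6 cells were grown in RPMI 1640 with 5% FCS, penicillin, streptomycin and 2 mM glutamine. 0.8 × 10^3 cells were cultured in flasks with or without compound for 48 h. Medium was removed and cells stained in situ with Vindelov solution. DNA content of 2000 nuclei was measured by flow cytometry to give DNA histograms.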

[3] = Cell cycle arrest in human NSCLC-N6 cells assessed as increase in accumulation at G2M phase by flow cytometry; type: functional, cell-based; summary of the method: as §2
KB = assay: Cytotoxicity against human KB cells after 72 hrs by MTT assay; type: functional, cell-based; summary of the method: as §1
[4] = Cytotoxicity against human NSCLC-N6 cells after 72 hrs by MTT assay; type: functional, cell-based; settings: NSCLC-N6, 72 h
Summary of the method: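 Cells originated from a nude-mouse graft and were cultured in RPMI 1640 with 5% fetal calf serum, penicillin, streptomycin and 2 mM glutamine. They were seeded in microtiter plates at 0.1 × 10^3 cells/ml. Growth was read by MTT-to-formazan conversion at 72 h. Values are means of 3 experiments.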

P388 [5] = assay: Cytotoxicity against mouse P388 cells after 72 hrs by MTT assay; type: functional, cell-based; settings: P388, 72 h; summary of the method: as §1
B16 = assay: Cytotoxicity against mouse B16 cells after 72 hrs by MTT assay; type: functional, cell-based; settings: B16, 72 h; summary of the method: as §1
P388 [6] = assay: Cytotoxicity against mouse doxorubicin resistant P388 cells after 72 hrs by MTT assay; type: functional, cell-based; settings: P388, 72 h; summary of the method: as §1
NSCLC-N6 = assay: Induction of polyploidy in human NSCLC-N6 cells assessed as 4N chromosome levels at 1 ug/ml by DNA cytogram; type: functional, cell-based; summary of the method: as §2
[7] = Antitumor activity against human NSCLC-N6 cells xenografted mouse at 20 mg/kg, iv administered as 4 doses measured after 30 days; type: functional
Summary of the method: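 Nude mice carried sc NSCLC-N6 xenografts, serially passaged as mechanically dispersed tumour (about 1 g in 4.8 ml saline, 0.2 ml per mouse). Six mice per group were treated once tumours reached 50–200 mm3. Each received 20 mg/kg iv on days 1, 5, 9 and 11 (4 doses), in physiological saline with 2% DMSO.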

[8] = Cell cycle arrest in human NSCLC-N6 cells assessed as accumulation at G1 phase by flow cytometry; type: functional, cell-based; summary of the method: as §2
[9] = Antitumor activity against human NSCLC-N6 cells xenografted mouse at 10 mg/kg/day, ip administered for 16 days measured after 30 days; type: functional; settings: route intraperitoneal
Summary of the method: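 NSCLC-N6 tumour maintained by serial sc transplant in nude mice: 0.2 ml of a suspension from about 1 g of mechanically dispersed excised tumour in 4.8 ml sterile saline. Groups of six mice were treated once tumours reached 50–200 mm3. Dosing was 10 mg/kg ip daily on days 1–16, in physiological saline with 2% DMSO.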

Compound	IC50 (HT-29) [µg/mL]	T/C (P388 [1]) [%]	Activity [2]	Activity [3]	IC50 (KB) [µg/mL]	IC50 [4] [µg/mL]	IC50 (P388 [5]) [µg/mL]	IC50 (B16) [µg/mL]	IC50 (P388 [6]) [µg/mL]	Activity (NSCLC-N6)	T/C [7] [%]	Activity [8]	T/C [9] [%]
C/C=C/C(=O)C[C@H]1CC[C@H](C)[C@H](CC(=O)NC[C@H](O)[C@H](C)C(=O)NCCC[C@H]2O[C@@]3(CCC[C@H](CC[C@H](C)/C=C(\C)[C@H](C)O)O3)CC[C@@H]2C)O1 [BISTRAMIDE A]	0.32 (≈ 0.454 µM)	118	Active	Active	0.53 (≈ 0.752 µM)	0.03 (≈ 0.0426 µM)	0.2 (≈ 0.284 µM)	0.1 (≈ 0.142 µM)	0.05 (≈ 0.0709 µM)	Active	–	–	–
CCCC(=O)CC1CCC(C)C(CC(=O)NCC(O)C(C)C(=O)NCCCC2OC3(CCCC(CCC(C)/C=C(\C)C(C)O)O3)CCC2C)O1 (stereo unspecified) [BISTRAMIDE B]	0.71 (≈ 1 µM)	–	Active	–	2.1 (≈ 2.97 µM)	0.32 (≈ 0.453 µM)	0.2 (≈ 0.283 µM)	1.2 (≈ 1.7 µM)	1.16 (≈ 1.64 µM)	–	–	–	–
C/C=C/C(=O)C[C@H]1CC[C@H](C)[C@H](CC(=O)NC[C@H](O)[C@H](C)C(=O)NCCC[C@H]2O[C@@]3(CCC[C@@H](CC[C@H](C)/C=C(\C)C(C)=O)O3)CC[C@@H]2C)O1 [BISTRAMIDE C]	0.5 (≈ 0.711 µM)	–	Active	–	0.65 (≈ 0.925 µM)	0.05 (≈ 0.0711 µM)	0.02 (≈ 0.0285 µM)	0.06 (≈ 0.0854 µM)	0.05 (≈ 0.0711 µM)	–	–	–	–
C/C=C/[C@H](O)CC1CCC(C)C(CC(=O)NCC(O)C(C)C(=O)NCCCC2OC3(CCCC(CCC(C)/C=C(\C)C(C)O)O3)CCC2C)O1 (stereo partly specified) [BISTRAMIDE D]	2.76 (≈ 3.9 µM)	–	Active	–	10 (≈ 14.1 µM)	3.43 (≈ 4.85 µM)	0.36 (≈ 0.509 µM)	0.1 (≈ 0.141 µM)	5.82 (≈ 8.23 µM)	–	53	–	–
C/C=C/C(O)C/C=C/CC(C)C(O)CC(=O)NCC(O)C(C)C(=O)NCCCC1OC2(CCCC(CCC(C)/C=C(\C)C(C)O)O2)CCC1C (stereo unspecified) [BISTRAMIDE K]	5.6 (≈ 7.92 µM)	–	–	–	> 10	3.23 (≈ 4.57 µM)	0.57 (≈ 0.806 µM)	1.9 (≈ 2.69 µM)	> 10	–	–	Active	49
Sc1ncnc2nc[nH]c12 [MERCAPTOPURINE ANHYDROUS]	0.87 (≈ 5.72 µM)	–	–	–	0.55 (≈ 3.61 µM)	0.79 (≈ 5.19 µM)	0.7 (≈ 4.6 µM)	0.8 (≈ 5.26 µM)	0.26 (≈ 1.71 µM)	–	–	–	–
